Reference: ChEMBL document CHEMBL1240380, “Acinetobacter baumannii increases tolerance to antibiotics in response to monovalent cations” (Antimicrob Agents Chemother, 2010)
Calls of active or inactive are those of the source. The rule behind the calls is not given here.

Columns and labels:
[1] = tested on: Acinetobacter baumannii; assay: Antibacterial activity against Acinetobacter baumannii ATCC 17978 assessed as bacterial growth at 4.5 mg/L in presence of 150 mM NaCl; type: functional
In short: (§1)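 Overnight cultures were diluted 1:100 in NaCl-free MHB and grown to OD600 0.4. They were then diluted to 10^5 CFU/ml in MHB with or without 150 mM NaCl, plus or minus antibiotic. Growth was run in triplicate for 12 h at 37°C with shaking at 180 rpm, and OD600 was read every 2 h.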

[2] = tested on: Acinetobacter baumannii; assay: Antibacterial activity against Acinetobacter baumannii using MHB medium assessed as bacterial growth at 4.5 mg/L in presence of 150 mM of KCl; type: functional, organism-based
In short: as §1, with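 “Growth-curve challenge with 150 mM KCl in place of NaCl. Overnight” for “Overnight”, “KCl,” for “NaCl,”, “plus” for “plus or minus”, “Cultures ran” for “Growth was run”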

[3] = tested on: Acinetobacter baumannii; assay: Antibacterial activity against Acinetobacter baumannii using MHB medium assessed as bacterial growth at 4.5 mg/L after 12 hrs in presence of 30 mg/L efflux pump inhibitor PAbetaN; type: functional, organism-based
[4] = tested on: Acinetobacter baumannii; assay: Antibacterial activity against Acinetobacter baumannii using MHB medium with 150 mM assessed as bacterial growth at 4.5 mg/L after 12 hrs in presence of 30 mg/L efflux pump inhibitor PAbetaN; type: functional, organism-based
[5] = tested on: Acinetobacter baumannii; assay: Antibacterial activity against Acinetobacter baumannii ATCC 17978 isolated from human CSF; type: functional, organism-based
[6] = tested on: Acinetobacter baumannii; assay: Antibacterial activity against Acinetobacter baumannii isolate 510 isolated from human sputum; type: functional, organism-based
[7] = tested on: Acinetobacter baumannii; assay: Antibacterial activity against Acinetobacter baumannii isolate 2824 isolated from human urine; type: functional, organism-based
[8] = tested on: Acinetobacter baumannii; assay: Antibacterial activity against Acinetobacter baumannii isolate 2898 isolated from human ankle; type: functional, organism-based
[9] = tested on: Acinetobacter baumannii; assay: Antibacterial activity against Acinetobacter baumannii isolate 4860 isolated from human urine; type: functional, organism-based
[10] = tested on: Acinetobacter baumannii; assay: Antibacterial activity against Acinetobacter baumannii isolate 5191 isolated from human urine; type: functional, organism-based
[11] = tested on: Acinetobacter baumannii; assay: Antibacterial activity against Acinetobacter baumannii ATCC 17978 assessed as bacterial growth at 0.0625 mg/L in presence of 150 mM NaCl; type: functional; in short: as §1
[12] = tested on: Acinetobacter baumannii; assay: Antibacterial activity against Acinetobacter baumannii ATCC 17978 assessed as bacterial growth at 1.125 mg/L in presence of 150 mM NaCl; type: functional
In short: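 Strain grown overnight, diluted 1:100 in MHB without NaCl and grown to OD600 0.4. Then diluted to 10^5 CFU/ml in MHB supplemented with 150 mM NaCl, with or without gentamicin 1.125 mg/liter. Incubated 12 h at 37°C with shaking at 180 rpm, in triplicate. Growth followed by OD600 every 2 h.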

Molecule | Activity [1] | Activity [2] | Activity [3] | Activity [4] | Activity [5] | Activity [6] | Activity [7] | Activity [8] | Activity [9] | Activity [10] | Activity [11] | Activity [12]
NCC[C@H](O)C(=O)N[C@@H]1C[C@H](N)[C@@H](O[C@H]2O[C@H](CN)[C@@H](O)[C@H](O)[C@H]2O)[C@H](O)[C@H]1O[C@H]1O[C@H](CO)[C@@H](O)[C@H](N)[C@H]1O | inactive | inactive | Active | inactive | Active | inactive | inactive | inactive | inactive | inactive |  | 
C[C@@H](O)[C@H]1C(=O)N2C(C(=O)O)=C(SCCNC=N)C[C@H]12 |  |  |  |  | Active | Active | Active | Active | Active | Active | inactive | 
C[C@H]1[C@H](NC(=O)/C(=N\OC(C)(C)C(=O)O)c2csc(N)n2)C(=O)N1S(=O)(=O)O |  |  |  |  | inactive | inactive | inactive | inactive | inactive | inactive |  | 
O=C(O)c1cn(C2CC2)c2cc(N3CCNCC3)c(F)cc2c1=O |  |  |  |  |  | inactive | inactive | inactive | inactive | inactive |  | 
NC[C@H]1O[C@H](O[C@H]2[C@H](O)[C@@H](O[C@H]3O[C@H](CO)[C@@H](O)[C@H](N)[C@H]3O)[C@H](N)C[C@@H]2N)[C@H](N)C[C@@H]1O |  |  |  |  | Active | inactive | inactive | inactive | inactive | inactive |  | 
CN(C)[C@@H]1C(O)=C(C(N)=O)C(=O)[C@@]2(O)C(O)=C3C(=O)c4c(O)cccc4[C@@](C)(O)[C@H]3C[C@@H]12 |  |  |  |  |  |  | inactive |  | inactive | inactive |  | 
GENTAMICIN |  |  |  |  | Active | inactive | inactive | inactive | inactive | inactive |  | inactive
